Measurements as given in ChEMBL document CHEMBL4842312, “Phenoxazine nucleoside derivatives with a multiple activity against RNA and DNA viruses” (Eur J Med Chem, 2021).
≈ marks a conversion by molar mass, not a printed value.

What was measured:
[1] = tested on: Human alphaherpesvirus 3; assay: Antiviral activity against Varicella zoster virus infected in HEL cells assessed as reduction in viral plaque formation; assay type: functional
Outline: (§1)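 Confluent HEL cultures received 100 CCID50 or 20 PFU of virus, with 2 h adsorption before inoculum removal. Cells were then incubated with compound from 100 μM downward. Cytopathicity or plaques were scored once untreated infected controls reached completion.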

[2] = tested on: Human betaherpesvirus 5; assay: Antiviral activity against cytomegalovirus infected in HEL cells assessed as reduction in viral plaque formation; assay type: functional
Outline: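 Confluent HEL cultures infected with 20 PFU of CMV (AD-169 or Davis), 2 h adsorption, inoculum removed, then compounds added at varying concentrations from 100 μM. Plaques scored once complete in untreated infected controls.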

[3] = tested on: Human alphaherpesvirus 2; assay: Antiviral activity against Herpes simplex virus 2 infected in HEL cells assessed as reduction in viral plaque formation; assay type: functional; outline: as §1
[4] = tested on: Human alphaherpesvirus 1; assay: Antiviral activity against Herpes simplex virus 1 infected in HEL cells assessed as reduction in viral plaque formation; assay type: functional; outline: as §1
[5] = Selectivity index, ratio of CC50 for pig PEK cells to EC50 for Antiviral activity against Powassan virus infected in pig PEK cells; assay type: toxicity, cell-based; details: read-out: Ratio CC50/EC50
[6] = tested on: Human betaherpesvirus 5; assay: Antiviral activity against Human cytomegalovirus AD169; assay type: functional, organism-based; details: Human betaherpesvirus 5, AD169; outline: as §1
[7] = tested on: Powassan virus; assay: Antiviral activity against Powassan virus infected in pig PEK cells assessed as reduction in virus plaque formation preincubated with virus for 1 hr followed by cell infection and measured after 1 hr by crystal violet staining based assay; assay type: functional, organism-based
[8] = tested on: Tick-borne encephalitis virus; assay: Antiviral activity against Tick-borne encephalitis virus infected in pig PEK cells assessed as reduction in virus plaque formation preincubated with virus for 1 hr followed by cell infection and measured after 1 hr by crystal violet staining based assay; assay type: functional, organism-based
[9] = tested on: MDCK; assay: (§2) Cytotoxicity in dog MDCK cells assessed as reduction in cell viability measured after 3 days by beckman coulter counting method; assay type: cell-based, Canis lupus familiaris; details: mdck, 72 h, time 3 day
Outline: (§3)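 Cells were seeded at 5 × 10³/well, grown 24 h, then exposed to compound from 100 μM downward for 3 days at 37 °C. Cell number was counted with a Coulter counter.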

[10] = tested on: Chikungunya virus; assay: Antiviral activity against Chikungunya virus infected in African green monkey Vero cells assessed as reduction in virus plaque formation preincubated with virus for 1 hr followed by cell infection and measured after 1 hr by crystal violet staining based assay; assay type: functional, organism-based
[11] = Selectivity index, ratio of CC50 for pig PEK cells to EC50 for Antiviral activity against Tick-borne virus encephalitis infected in pig PEK cells; assay type: toxicity, cell-based; details: read-out: Ratio CC50/EC50
[12] = Selectivity index, ratio of CC50 for human HEL cells to EC50 for Antiviral activity against Human cytomegalovirus Davis; assay type: toxicity; details: read-out: Ratio CC50/EC50
[13] = tested on: SARS-CoV-2; assay: Antiviral activity against SARS COV-2 infected in monkey vero cells assessed as reduction in virus-induced cytopathic effect preincubated with virus for 1 hr followed by cell infection and measured after 5 days by microscopic analysis; assay type: functional, organism-based; details: Severe acute respiratory syndrome coronavirus 2, Vero
[14] = tested on: Human alphaherpesvirus 3; assay: Antiviral activity against thymidine kinase positive Varicella zoster virus; assay type: functional, organism-based; outline: as §1
[15] = tested on: Influenza A virus; assay: Antiviral activity against Influenza A virus (H1N1) infected in MDCK cells assessed as reduction in cytopathic effect preincubated with cells for 1 hrs followed by viral addition and measured after 24 hrs by Reed-Muench method; assay type: functional, organism-based
Outline: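 MDCK monolayers were pre-incubated 1 h at 37 °C with 3-fold compound dilutions (from 2 mg/mL DMSO stock), then infected at MOI 1 for 24 h. Supernatant yield was titrated by 10-fold dilutions on fresh MDCK for 72 h. Titre was read by hemagglutination with 1% chicken erythrocytes and calculated by Reed-Muench as TID50 per 100 μL.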

[16] = tested on: Human alphaherpesvirus 3; assay: Antiviral activity against thymidine kinase deficient Varicella zoster virus; assay type: functional, organism-based; outline: as §1
[17] = tested on: Respiratory syncytial virus; assay: Antiviral activity against Respiratory syncytial virus assessed as reduction in virus-induced cytopathic effect by MTS assay; assay type: functional, organism-based; details: human respiratory syncytial virus
[18] = tested on: Vero; assay: (§4) Cytotoxicity in African green monkey Vero cells assessed as reduction in cell viability measured after 5 days by resazurin dye based assay; details: chlorocebus sabaeus, vero, 120 h; time 5 day
Outline: (§5)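 Cells (about 10⁵/well, 5% FBS) were added to two-fold compound dilutions (eight concentrations from 100 μM; DMSO control) and held 5 days at 36.5 °C in CO2. Medium was then replaced with resazurin (25 μg/mL) for 4 h and stopped with SDS. Fluorescence was read at Ex 525 / Em 580–640 nm, with background wells without resazurin subtracted. Done in two replicates; CC50 calculated.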

[19] = tested on: HEL; assay: Cytotoxicity against human HEL cells assessed as reduction in cell viability measured after 3 days by beckman coulter counting method; assay type: cell-based; details: 72 h, time 3 day; outline: as §3
[20] = Cytotoxicity in pig PEK cells assessed as reduction in cell viability measured after 5 days by resazurin dye based assay; parameters: species or system Sus scrofa, Kidney; details: 120 h, time 5 day; outline: as §5
[21] = Selectivity index, ratio of CC50 for human HEL cells to EC50 for antiviral activity against thymidine kinase deficient Varicella zoster virus; assay type: toxicity; details: read-out: Ratio CC50/EC50
[22] = Selectivity index, ratio of CC50 for human HEL cells to EC50 for Antiviral activity against Human cytomegalovirus AD169; assay type: toxicity; details: read-out: Ratio CC50/EC50
[23] = tested on: HEp-2; assay: Cytotoxicity in human Hep2 cells assessed as reduction in cell viability measured after 3 days by beckman coulter counting method; assay type: functional; details: HEp-2, 72 h, time 3 day
Outline: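 Hep2 cells seeded at 5 × 10³ cells/well and allowed to grow 24 h, then exposed to compound dilutions starting at 100 μM for 3 days at 37 °C. Cell number measured by Coulter counter.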

[24] = tested on: Human betaherpesvirus 5; assay: Antiviral activity against Human cytomegalovirus Davis; assay type: functional, organism-based; details: Human betaherpesvirus 5, Davis; outline: as §1
[25] = Selectivity index, ratio of CC50 for African green monkey Vero cells to EC50 for Antiviral activity against Chikungunya virus infected in African green monkey Vero cells; assay type: toxicity; details: read-out: Ratio CC50/EC50
[26] = Selectivity index, ratio of CC50 for human HEL cells to EC50 for antiviral activity against thymidine kinase positive Varicella zoster virus; assay type: toxicity; details: read-out: Ratio CC50/EC50
[27] = tested on: Tick-borne encephalitis virus; assay: Antiviral activity against Tick-borne encephalitis virus infected in PEK cells assessed as reduction in viral plaque formation incubated for 1 hr by Reed-Muench method; assay type: functional, organism-based
[28] = Selectivity index, ratio of CC50 for dog MDCK cells to EC50 for Influenza A virus (A/California/07/09(H1N1)) infected in MDCK cells; assay type: toxicity, cell-based; details: read-out: Ratio CC50/EC50
[29] = tested on: Human alphaherpesvirus 3; assay: Antiviral activity against wild type Varicella zoster virus infected in HEL cells assessed as reduction in viral plaque formation incubated for 2 hrs; assay type: functional, organism-based; details: Human alphaherpesvirus 3, HEL; outline: as §1
[30] = tested on: Human alphaherpesvirus 3; assay: Antiviral activity against thymidine kinase deficient Varicella zoster virus infected in HEL cells assessed as reduction in viral plaque formation incubated for 2 hrs; assay type: functional, organism-based; details: Human alphaherpesvirus 3, HEL; outline: as §1
[31] = Selectivity index, ratio of CC50 for pig PEK cells to EC50 for Antiviral activity against Omsk hemorrhagic fever virus infected in pig PEK cells; assay type: toxicity, cell-based; details: read-out: Ratio CC50/EC50
[32] = tested on: Omsk hemorrhagic fever virus; assay: Antiviral activity against Omsk hemorrhagic fever virus infected in pig PEK cells assessed as reduction in virus plaque formation preincubated with virus for 1 hr followed by cell infection and measured after 1 hr by crystal violet staining based assay; assay type: functional, organism-based
[33] = as §2; assay type: cell-based, Canis lupus familiaris; details: MDCK cells, time 3 day; outline: as §3
[34] = as §4; details: chlorocebus sabaeus, Vero cells; time 5 day; outline: as §5
[35] = Selectivity index, ratio of CC50 for human Hep2 cells to EC50 for Respiratory syncytial virus; assay type: toxicity; details: read-out: Ratio CC50/EC50
[36] = tested on: Human alphaherpesvirus 3; assay: Antiviral activity against Varicella zoster virus assessed as inhibition of viral replication; assay type: functional, organism-based

For `Cc1cn2c(=O)c3ncn(COC(CO)CO)c3nc2[nH]1`, the MIC [1] was 14.3 µM (≈ 4.19 µg/mL), the MIC [2] was 14.3 µM (≈ 4.19 µg/mL) and the MIC [3] was 0.07 µM (≈ 0.0205 µg/mL). It also gave an MIC [4] of 0.07 µM (≈ 0.0205 µg/mL).
`CCCCCCCCOc1ccc2c(c1)Nc1nc(=O)n([C@H]3C[C@H](O)[C@@H](CO)O3)cc1O2` gave a selectivity ratio [5] greater than 66, an EC50 [6] of 54.7 µM and an EC50 [7] of 1.5 µM. The EC50 [8] was 2.8 µM, the CC50 [9] was greater than 100 µM and the EC50 [10] was 2.5 µM. For the same compound, the selectivity ratio [11] was greater than 35, the selectivity ratio [12] was greater than 2 and the EC50 [13] was greater than 100 µM. The EC50 [14] was 0.42 µM, the EC50 [15] was 82 µM and the EC50 [16] was 15.9 µM. For the same compound, the EC50 [17] was greater than 100 µM, the CC50 [18] was greater than 100 µM and the CC50 [19] was greater than 100 µM. For the same compound, the CC50 [20] was greater than 100 µM, the selectivity ratio [21] was greater than 6 and the selectivity ratio [22] was greater than 2. It also gave a CC50 [23] greater than 100 µM, an EC50 [24] of 42.3 µM and a selectivity ratio [25] greater than 40. It also gave a selectivity ratio [26] greater than 238.
For `COc1ccc(C(OC[C@H]2O[C@@H](n3cc4c(nc3=O)Nc3ccccc3O4)C[C@@H]2O)(c2ccccc2)c2ccc(OC)cc2)cc1`, the EC50 [27] was 0.4 µM.
Compound `CCCCCCCCCCOc1ccc2c(c1)Nc1nc(=O)n([C@H]3C[C@H](O)[C@@H](CO)O3)cc1O2` has a selectivity ratio [5] greater than 22, an EC50 [6] greater than 100 µM and an EC50 [7] of 4.4 µM. The EC50 [8] was 40 µM, the CC50 [9] was greater than 100 µM and the selectivity ratio [12] was 5. The EC50 [13] was greater than 100 µM, the EC50 [14] was 0.68 µM and the selectivity ratio [28] was greater than 29. The EC50 [15] was 3.4 µM, the EC50 [16] was 15.2 µM and the EC50 [17] was greater than 100 µM. The CC50 [18] was greater than 100 µM, the CC50 [19] was 50.3 µM and the CC50 [20] was greater than 100 µM. The selectivity ratio [21] was 3, the CC50 [23] was greater than 100 µM and the EC50 [24] was 10.4 µM.
Work on `O=c1nc2c(cn1[C@H]1C[C@H](O)[C@@H](CO)O1)Oc1ccccc1N2` yielded an EC50 [29] of 0.06 µM and an EC50 [30] of 10 µM.
Compound `Cc1cn2c(=O)c3ncn(COCCO)c3nc2[nH]1` has an MIC [3] of 1.52 µM (≈ 0.4 µg/mL) and an MIC [4] of 1.52 µM (≈ 0.4 µg/mL).
`COc1ccc(C(OCCOCn2cc3c(nc2=O)N(C)c2ccccc2O3)(c2ccccc2)c2ccc(OC)cc2)cc1` gave a selectivity ratio [31] greater than 32, a selectivity ratio [5] greater than 12 and an EC50 [6] of 48.9 µM. For the same compound, the EC50 [7] was 8 µM, the EC50 [8] was 16 µM and the CC50 [9] was greater than 100 µM. The EC50 [32] was 3.1 µM, the EC50 [10] was 6.1 µM and the selectivity ratio [11] was greater than 6. For the same compound, the selectivity ratio [12] was greater than 2, the EC50 [13] was greater than 100 µM and the EC50 [14] was greater than 20 µM. It also gave an EC50 [15] of 79 µM, an EC50 [16] greater than 20 µM and an EC50 [17] greater than 100 µM. It also gave a CC50 [18] greater than 100 µM, a CC50 [19] greater than 100 µM and a CC50 [20] greater than 100 µM. It also gave a selectivity ratio [22] greater than 2, a CC50 [23] greater than 100 µM and an EC50 [24] of 44.7 µM. The selectivity ratio [25] was greater than 16.
`O=c1nc2c(cn1[C@H]1C=C[C@@H](O)C1)Oc1ccccc1N2` gave an EC50 [6] greater than 20 µM, a CC50 at 72 h [33] greater than 100 µM and an EC50 [13] greater than 100 µM. For the same compound, the EC50 [14] was greater than 100 µM, the EC50 [16] was 64.4 µM and the EC50 [17] was 11 µM. It also gave a CC50 at 120 h [34] greater than 100 µM, a CC50 [19] greater than 100 µM and a selectivity ratio [35] of 7. The CC50 [23] was 80 µM and the EC50 [24] was greater than 100 µM.
In the case of `O=c1[nH]c(=O)n([C@H]2C[C@H](O)[C@@H](CO)O2)cc1/C=C/Br` [BRIVUDINE], the EC50 [36] is reported as 3.4 µM, the EC50 [14] is reported as 0.034 µM and the EC50 [16] is reported as 0.42 µM. The CC50 [19] was greater than 300 µM.
